Measurements collected from several papers.
Lines come from different studies, so protocols differ.
Target: Phosphatidylinositol 4-kinase beta (PI4KB, Homo sapiens, UniProt Q9UBF8)

SMILES | observed | method | tested at | remaining binding [%]
CC(C)CC(=O)N1CCc2nc(-c3ccc(Br)cc3)nc(N(C)Cc3ccccc3)c2C1 | cell-free assay | competition with immobilised ligand | 0.1 µM | 100
C=CC(=O)N1CCC(C(=O)NCC(=O)N2CCN(c3nc(-c4cnc(N)nc4C(F)F)nc(N4CCOCC4)n3)CC2)CC1 | binding | competition with immobilised ligand | 1 µM | 100
CN(C)c1nccc(-c2cnn3ncccc23)n1 | binding |  | 1 µM | 58
c1cncc(-c2cccc(Nc3nccc(NC4CCCCC4)n3)c2)c1 | binding | competition with immobilised ligand | 10 µM | 1.1
N[C@H]1CCN(c2nccc(-c3cnn4ncccc34)n2)C1 | binding |  | 1 µM | 100
O=C(NCCCN1CCOCC1)c1ccc(Nc2nccc(-c3cc4ccccc4s3)n2)cc1 | binding | competition with immobilised ligand | 1 µM | 45
C[C@@H](c1ccc(-n2cnc3c(N)ncnc32)cc1)N1CCc2nn(C)c(Cc3ccccc3)c2C1=O | binding | competition with immobilised ligand | 0.1 µM | 42
O=C(NCCCN1CCOCC1)c1ccc(Nc2ncc(Cl)c(-c3ccc(Cl)s3)n2)cc1 | binding | competition with immobilised ligand | 1 µM | 100
CN(C)c1ncc(F)c(-c2cnn3ncccc23)n1 | binding |  | 1 µM | 100
O=C(c1ccc(Nc2nccc(-c3cc4ccccc4s3)n2)cc1)N1CCC(N2CCCC2)CC1 | binding | competition with immobilised ligand | 1 µM | 58
CNCc1ccccc1-c1csc([C@@H](C)Nc2nc(C)nc3cc(OC)c(OC)cc23)c1 | cell-free assay | competition with immobilised ligand | 1 µM | 82
COc1cnc(Nc2cccc(S(N)(=O)=O)c2)nc1N1CCN(c2ccccc2)C(=O)C1 | binding | competition with immobilised ligand | 1 µM | 13
O=C(N1CCS(=O)(=O)CC1)N1C[C@H](c2ccc(OC(F)(F)F)cc2)C[C@H](c2nc(C3CC3)no2)C1 | cell-free assay | competition with immobilised ligand | 1 µM | 100
O=C(NCC1CCOCC1)c1n[nH]cc1NC(=O)c1c(F)cccc1F | binding | competition with immobilised ligand | 1 µM | 92
CN(c1nccc(-c2cnn3ncccc23)n1)C1CC1 | binding |  | 1 µM | 100
FC(F)(F)c1ccc2c(c1)nc(-c1cccnc1)n2C1CC1 | cell-free assay | competition with immobilised ligand | 1 µM | 94
F[C@@H]1CCN(c2nccc(-c3cnn4ncccc34)n2)C1 | binding |  | 1 µM | 89
CN(C)C(=O)Cn1cc(-c2nc([C@@](C)(c3ccc(-c4cnc(N)nc4)cc3)C3CC3)no2)cn1 | cell-free assay | competition with immobilised ligand | 1 µM | 92
C[C@H]1CCN(c2nccc(-c3cnn4ncccc34)n2)C1 | binding |  | 1 µM | 19
Nc1c(C(=O)NCc2ccc(C(=O)NCCCC3CCCCC3)cc2)cnn1-c1ccccc1 | cell-free assay | competition with immobilised ligand | 0.1 µM | 100
COc1ccnn2ncc(-c3ccnc(N(C)C)n3)c12 | binding |  | 1 µM | 65
CCN1CCN(Cc2ccc(C(=O)Nc3ccc(C)c(Oc4ccc5c(c4)CC(=O)N5)c3)cc2C(F)(F)F)CC1 | binding | competition with immobilised ligand | 1 µM | 100
